Experimental data: ChEMBL document CHEMBL4118192, “BET bromodomain ligands: Probing the WPF shelf to improve BRD4 bromodomain affinity and metabolic stability” (Bioorg Med Chem, 2018)

Key:
Format in all cases: functional
HCT-116 = test: Growth inhibition of human HCT116 cells after 48 hrs by sulforhodamine B assay; conditions: HCT-116, 48 h
Summary of the method: (§1)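 NCI-60 panel screen. Cells were exposed for 48 h at five concentrations between 10 nM and 100 μM. Cellular protein was read by sulforhodamine B staining, and GI50 and total growth inhibition (TGI) concentrations were derived.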

Malme-3M = test: Growth inhibition of human MALME-3M cells at 10 uM after 48 hrs by sulforhodamine B assay relative to control; conditions: read-out: GI
Summary of the method: (§2)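 NCI-60 single-dose screen at 10 μM for 48 h. Percent growth inhibition was measured by sulforhodamine B staining of cellular protein.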

IGROV-1 = test: Growth inhibition of human IGROV1 cells at 10 uM after 48 hrs by sulforhodamine B assay relative to control; conditions: IGROV-1, 48 h, read-out: GI; summary of the method: as §2
MDA-MB-435 = test: Growth inhibition of human MDA-MB-435 cells after 48 hrs by sulforhodamine B assay; conditions: MDA-MB-435, 48 h; summary of the method: as §1
M14 = test: Growth inhibition of human M14 cells after 48 hrs by sulforhodamine B assay; conditions: M14, 48 h; summary of the method: as §1
SNB-75 = test: Growth inhibition of human SNB75 cells at 10 uM after 48 hrs by sulforhodamine B assay relative to control; conditions: SNB-75, 48 h, read-out: GI
Summary of the method: (§3)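 NCI-60 human cancer cell line screen, single dose of 10 μM for 48 h. Cellular protein content read by sulforhodamine B staining; growth inhibition expressed relative to untreated control.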

HT-29 = test: Growth inhibition of human HT-29 cells after 48 hrs by SRB assay; conditions: HT-29, 48 h
Summary of the method: (§4)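 In-house assay. Cells were seeded into 96-well plates at a density for exponential growth and treated with a concentration range for 48 h. They were then fixed in 10% (w/v) TCA and stained with sulforhodamine B. The 50% growth-inhibitory concentration relative to control cells was calculated as the mean of three repeats ± standard deviation.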

CCRF-CEM = test: Growth inhibition of human CCRF-CEM cells after 48 hrs by sulforhodamine B assay; summary of the method: as §1
OVCAR-5 = test: Growth inhibition of human OVCAR5 cells after 48 hrs by sulforhodamine B assay; conditions: OVCAR-5, 48 h
Summary of the method: (§5)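 NCI-60 panel follow-up: five concentrations from 10 nM to 100 μM, 48 h exposure. Growth read by sulforhodamine B protein staining. GI50 derived from the concentration-response, with the concentration for total growth inhibition (TGI) also recorded when below 100 μM.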

MDA-MB-231 = test: Growth inhibition of human MDA-MB-231 cells at 10 uM after 48 hrs by sulforhodamine B assay relative to control; conditions: MDA-MB-231, 48 h, read-out: GI; summary of the method: as §2
SR = test: Growth inhibition of human SR cells after 48 hrs by sulforhodamine B assay
Summary of the method: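 NCI-60 panel cells treated at five concentrations from 10 nM to 100 μM for 48 h. Read-out by sulforhodamine B protein stain. GI50 and total growth inhibition (TGI, if below 100 μM) taken from the concentration-response data.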

786-0 = test: Growth inhibition of human 786-0 cells at 10 uM after 48 hrs by sulforhodamine B assay relative to control; conditions: 786-0, 48 h, read-out: GI; summary of the method: as §2
UO-31 = test: Growth inhibition of human UO31 cells at 10 uM after 48 hrs by sulforhodamine B assay relative to control; conditions: UO-31, 48 h, read-out: GI; summary of the method: as §3
TK-10 = test: Growth inhibition of human TK10 cells at 10 uM after 48 hrs by sulforhodamine B assay relative to control; conditions: TK-10, 48 h, read-out: GI; summary of the method: as §3
A498 [1] = test: Growth inhibition of human A498 cells after 48 hrs by SRB assay; conditions: A498, 48 h; summary of the method: as §4
K562 = test: Growth inhibition of human K562 cells at 10 uM after 48 hrs by sulforhodamine B assay relative to control; conditions: K562, 48 h, read-out: GI; summary of the method: as §2
PC-3 = test: Growth inhibition of human PC3 cells at 10 uM after 48 hrs by sulforhodamine B assay relative to control; conditions: PC-3, 48 h, read-out: GI
Summary of the method: (§6)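 NCI-60 human cancer cell line screen, single-dose pass: cells exposed to 10 μM for 48 h. Cellular protein content read out by sulforhodamine B staining, and growth inhibition expressed relative to untreated control.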

T47D = test: Growth inhibition of human T47D cells at 10 uM after 48 hrs by sulforhodamine B assay relative to control; conditions: read-out: GI; summary of the method: as §3
Hs-578T = test: Growth inhibition of human Hs 578T cells at 10 uM after 48 hrs by sulforhodamine B assay relative to control; conditions: read-out: GI; summary of the method: as §2
LOX IMVI = test: Growth inhibition of human LOXIMVI cells after 48 hrs by sulforhodamine B assay; summary of the method: as §1
CAKI-1 = test: Growth inhibition of human CAKI-1 cells at 10 uM after 48 hrs by sulforhodamine B assay relative to control; conditions: CAKI-1, 48 h, read-out: GI; summary of the method: as §2
NCI-H322M = test: Growth inhibition of human NCI-H322M cells after 48 hrs by sulforhodamine B assay; summary of the method: as §5
A498 [2] = test: Growth inhibition of human A498 cells at 10 uM after 48 hrs by sulforhodamine B assay relative to control; conditions: A498, 48 h, read-out: GI; summary of the method: as §2
NCI-H522 = test: Growth inhibition of human NCI-H522 cells at 10 uM after 48 hrs by sulforhodamine B assay relative to control; conditions: NCI-H522, 48 h, read-out: GI; summary of the method: as §6
SK-MEL-5 = test: Growth inhibition of human SK-MEL-5 cells after 48 hrs by sulforhodamine B assay; conditions: SK-MEL-5, 48 h; summary of the method: as §5
OVCAR-8 = test: Growth inhibition of human OVCAR8 cells at 10 uM after 48 hrs by sulforhodamine B assay relative to control; conditions: OVCAR-8, 48 h, read-out: GI; summary of the method: as §6
UACC-257 = test: Growth inhibition of human UACC257 cells at 10 uM after 48 hrs by sulforhodamine B assay relative to control; conditions: UACC-257, 48 h, read-out: GI; summary of the method: as §3
DU-145 = test: Growth inhibition of human DU145 cells at 10 uM after 48 hrs by sulforhodamine B assay relative to control; conditions: DU-145, 48 h, read-out: GI; summary of the method: as §2
BT-549 = test: Growth inhibition of human BT549 cells at 10 uM after 48 hrs by sulforhodamine B assay relative to control; conditions: BT-549, 48 h, read-out: GI; summary of the method: as §2
RXF 393 = test: Growth inhibition of human RXF393 cells after 48 hrs by sulforhodamine B assay; conditions: RXF 393, 48 h; summary of the method: as §5
NCI/ADR-RES = test: Growth inhibition of human NCI-ADR-RES cells at 10 uM after 48 hrs by sulforhodamine B assay relative to control; conditions: read-out: GI; summary of the method: as §6
HOP-92 = test: Growth inhibition of human HOP92 cells at 10 uM after 48 hrs by sulforhodamine B assay relative to control; conditions: HOP-92, 48 h, read-out: GI; summary of the method: as §2
SF-539 = test: Growth inhibition of human SF539 cells after 48 hrs by sulforhodamine B assay; conditions: SF-539, 48 h; summary of the method: as §5

Row | Structure (SMILES) | GI50 (HCT-116) [µM] | inhibition of growth at 10 µM (Malme-3M) [%] | inhibition of growth at 10 µM (IGROV-1) [%] | GI50 (MDA-MB-435) [µM] | GI50 (M14) [µM] | inhibition of growth at 10 µM (SNB-75) [%] | GI50 (HT-29) [µM] | GI50 (CCRF-CEM) [µM] | GI50 (OVCAR-5) [µM] | inhibition of growth at 10 µM (MDA-MB-231) [%] | GI50 (SR) [µM] | inhibition of growth at 10 µM (786-0) [%] | inhibition of growth at 10 µM (UO-31) [%] | inhibition of growth at 10 µM (TK-10) [%] | GI50 (A498 [1]) [µM] | TGI (A498 [1]) [µM] | inhibition of growth at 10 µM (K562) [%] | inhibition of growth at 10 µM (PC-3) [%] | inhibition of growth at 10 µM (T47D) [%] | inhibition of growth at 10 µM (Hs-578T) [%] | further results
1 | Cc1noc(C)c1-c1cc(O)cc(C(O)c2ccccc2)c1 (stereo unspecified) | 7.08 | 40 | 54 | 3.48 | 4.48 | 113 | 4.54 to 5.79 | 14.8 | 31.8 | 37.6 | 1.01 | 45.2 | 83.1 | 87.4 | 1.58 to 2.6 | 20.3 | 57.9 | 51.6 | 52.9 | 66.3 | GI50 (LOX IMVI): 3.6 µM; TGI (LOX IMVI): 80.5 µM; inhibition of growth at 10 µM (CAKI-1): 76.2%; GI50 (NCI-H322M): 8.41 µM; inhibition of growth at 10 µM (A498 [2]): 103%; inhibition of growth at 10 µM (NCI-H522): 77.9%; GI50 (SK-MEL-5): 5.95 µM; TGI (SK-MEL-5): 29.5 µM; inhibition of growth at 10 µM (OVCAR-8): 61.4%; inhibition of growth at 10 µM (UACC-257): 59.6%; inhibition of growth at 10 µM (DU-145): 12.5%; inhibition of growth at 10 µM (BT-549): 35.3%; GI50 (RXF 393): 17.2 µM; inhibition of growth at 10 µM (NCI/ADR-RES): 40.8%; inhibition of growth at 10 µM (HOP-92): 74.4%; GI50 (SF-539): 4.56 µM
2 | COc1ccccc1S(=O)(=O)Nc1ccc2c(c1)CN(C)C(=O)N2 | 4.5 | 67.8 | 76 | 2.6 | 2.9 | 82.5 | 3 | 7.8 | 10.5 | 45.3 | 3.7 | 27.3 | 89.8 | 82.7 | 1.8 | 6 | 71.4 | 64.7 | 68.6 | 66.3 | GI50 (LOX IMVI): 3.5 µM; TGI (LOX IMVI): 21.4 µM; inhibition of growth at 10 µM (CAKI-1): 78.8%; GI50 (NCI-H322M): 6 µM; inhibition of growth at 10 µM (A498 [2]): 103%; inhibition of growth at 10 µM (NCI-H522): 73.9%; GI50 (SK-MEL-5): 6.3 µM; inhibition of growth at 10 µM (OVCAR-8): 43.8%; inhibition of growth at 10 µM (UACC-257): 66.2%; inhibition of growth at 10 µM (DU-145): 22.2%; inhibition of growth at 10 µM (BT-549): -0.7%; GI50 (RXF 393): 7.9 µM; inhibition of growth at 10 µM (NCI/ADR-RES): 31.1%; inhibition of growth at 10 µM (HOP-92): 97.6%; GI50 (SF-539): 4.5 µM
